Compound activity (PubChem)
Compounds with a hit are over-represented: about 2.3% of the library has one in this group of screens.
TROY NFkB inh: blocks TROY-dependent signaling in reporter cells. Q293 LMP1-TROYcd NF-kB luciferase reporter, 4 h. inhibition, % at 10 µM. AID 1347056. 0.98% of 360,000 active;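 active = compounds whose plate-normalised and pattern-corrected inhibition of the luciferase reporter signal at the single screening dose is 50% or more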
TWEAK Fn14 block: inhibitors of TWEAK-Fn14 interaction signaling. TWEAK-stimulated Fn14 reporter cells, luciferase luminescence, 8 h. inhibition, % at 10 µM. 2% of 360,000 active; in the data active = inhibition above about 50%
XiGFP reactiv: reactivates the inactive X chromosome in mouse fibroblasts; XiGFP mouse fibroblasts, % GFP-positive cells imaging, 3 d; cells co-treated with 5-aza-dC sensitizer; scaled so ellipticine positive control = 100%; activation, % at 7.58 µM; 0.055% of 360,000 active; AID 743238;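 active = mean normalized replicate activation at least 10% and every replicate at or above 10%; inconclusive = only one of the two criteria met; inactive = mean below 10% and not all replicates reach 10%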;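 also: 0% = median of on-plate neutral control wells and 100% = ellipticine 6 µM median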
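Material: XiGFP fibroblasts, SV40-immortalized; Buffer or medium: DMEM containing 5-aza-dC; Compound dosing: single point; Times: 3 days compound exposure.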
EWS-Fli block: EWS/Fli transcriptional activity inhibition; inhibition, % at 12.6 µM; A673 NR0B1-luciferase reporter, viability-normalised; 0.67% of 350,000 active;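 active = mean inhibition of at least 50% after viability correction, with every replicate also passing that limit; inconclusive = mean reaches 50% but only one of two replicates passes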;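 also: firefly luciferase signal divided by Alamar Blue viability fluorescence both relative to DMSO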
LGR2 inh: Drosophila LGR2 receptor signaling inhibition | inhibition, % at 9.99 µM | HEK293 LGR2, CRE-luciferase, bursicon-stimulated, 4 h | AID 720647 | 0.35% of 380,000 active;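 active = drop in luminescence signal, shown as inhibition above about 50% in the replicate tests, limit read from the data, passing the limit was not always enough; inconclusive = probably only some replicates passing the limit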;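 also: agonist challenge used bursicon conditioned medium at about half maximal strength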
FN deposit inh: fibronectin deposition inhibition. AH1F fibroblasts, Alexa488-fibronectin deposition fluorescence, overnight. inhibition, % at 12.6 µM. 0.086% of 350,000 active. AID 743247;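 active = mean inhibition across replicates of 30% or more, regardless of how many single replicates reach that level; inconclusive = mean under 30% yet at least half of replicates reach 30%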;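 also: positive control wells lacked labelled fibronectin entirely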
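Assay system: AH1F fibroblasts assembling fluorescent fibronectin matrix; Amount: 10000 AH1F cells per well; Buffer or medium: DMEM, 2% serum; Probe or stimulus: Alexa488-fibronectin, 24 nM final in well; Doses: single compound dose, delivered by pin transfer; Incubation: 1 h adhesion, overnight exposure; Measured by: fluorescence 485/525 nm; Read-out: fibronectin deposition inhibition.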
Active calls of the source: *.

Screening CCc1ccc(/C(C)=N/NC(=O)CNC(=O)/C=C/c2ccco2)cc1 returned TROY NFkB inh 1 and TWEAK Fn14 block 66*.
Nc1c2ccccc2nc2ccccc12 was read as TROY NFkB inh -64, TWEAK Fn14 block -33, XiGFP reactiv 1, EWS-Fli block 45, LGR2 inh 96* and FN deposit inh 6.
For CCSc1nnnn1-c1ccccc1 the results were TROY NFkB inh 6, TWEAK Fn14 block -6 and LGR2 inh -3.
For Fc1ccc(-c2csc3ncnc(N4CCN(c5ccccc5)CC4)c23)cc1 the results were TROY NFkB inh 34, TWEAK Fn14 block 32, XiGFP reactiv 0, EWS-Fli block 9, LGR2 inh 14 and FN deposit inh 0.
For CN(C)c1ccc(-c2nnc(-c3cccs3)o2)cc1 the results were TROY NFkB inh 18, TWEAK Fn14 block 63*, XiGFP reactiv 0, EWS-Fli block 8, LGR2 inh 16 and FN deposit inh 3.
`C[n+]1ccccc1/C=C/c1ccc([N+](=O)[O-])cc1` gave TROY NFkB inh 26, TWEAK Fn14 block -7, XiGFP reactiv 0, EWS-Fli block -1, LGR2 inh 2 and FN deposit inh -3.
COc1cccc(-c2ccc3n(c2=O)C[C@@H]2[C@@H](CO)[C@H](C(=O)N4CCCCC4)N(C)[C@H]32)c1 was read as XiGFP reactiv 1, EWS-Fli block 7 and LGR2 inh -4.
For O=[N+]([O-])c1ccc(N2CCN(C(=S)Nc3ccccc3)CC2)cc1 the results were TROY NFkB inh 1, TWEAK Fn14 block -4, XiGFP reactiv 0, EWS-Fli block -10, LGR2 inh 24 and FN deposit inh -5.
O=C(N/N=C/c1cc([N+](=O)[O-])ccc1Cl)c1cnccn1 was read as TROY NFkB inh 9, TWEAK Fn14 block 6, XiGFP reactiv 0, EWS-Fli block 57*, LGR2 inh -29 and FN deposit inh 4.
CC(=O)n1cc(N(C(=O)CCl)c2ccccc2)c2ccccc21 was read as TROY NFkB inh -9, TWEAK Fn14 block 66*, XiGFP reactiv 0, EWS-Fli block 40, LGR2 inh 12 and FN deposit inh 4.
Screening Cc1nc(-c2ccc(C(=O)Nc3ccc(F)cc3)cc2)cs1 returned TROY NFkB inh -36, TWEAK Fn14 block 36, XiGFP reactiv 0, EWS-Fli block -45, LGR2 inh -1 and FN deposit inh -1.
Screening C[C@H]1CN([C@@H](C)CO)C(=O)Cc2cc(NC(=O)Cc3ccccc3)ccc2O[C@@H]1CN(C)Cc1ccc2c(c1)OCO2 returned XiGFP reactiv 0, EWS-Fli block 3, LGR2 inh 4 and FN deposit inh -5.
`C[C@@H]1CCCCO[C@@H](CN(C)CC2CC2)[C@@H](C)CN([C@H](C)CO)C(=O)c2cc(NS(=O)(=O)c3cn(C)cn3)ccc2O1` gave XiGFP reactiv 0 and LGR2 inh -5.
For O=C(C1CCN(S(=O)(=O)c2cccc3cccnc23)CC1)N1CCN(c2ccc(Cl)cc2)CC1 the results were TROY NFkB inh 41, TWEAK Fn14 block 51*, XiGFP reactiv 0, EWS-Fli block 12, LGR2 inh 2 and FN deposit inh -8.
Cc1noc2ncnc(N3CCCC3)c12 was read as TROY NFkB inh 12, TWEAK Fn14 block 21, XiGFP reactiv 0, EWS-Fli block -11, LGR2 inh -6 and FN deposit inh 4.
`Cc1cc(C(=O)COC(=O)c2ccc(O)cc2O)c(C)n1-c1ccccc1` gave TROY NFkB inh 83*, TWEAK Fn14 block 77*, XiGFP reactiv 0, EWS-Fli block -51 and FN deposit inh 4.
O=C1CN(S(=O)(=O)c2ccccc2)C[C@@H]2[C@@H](c3ccc(C#CCc4ccccc4)cc3)[C@@H](CO)N12 was read as XiGFP reactiv 1, EWS-Fli block 4 and LGR2 inh 14.
`COc1ccc(-c2csc3ncnc(N4CCN(c5cccc(OC)c5)CC4)c23)cc1` gave TROY NFkB inh 16, TWEAK Fn14 block 54*, XiGFP reactiv 0, EWS-Fli block 4, LGR2 inh -9 and FN deposit inh 1.
Screening CO[C@H]1CN(C)C(=O)c2ccc(NC(=O)C3CCOCC3)cc2OC[C@@H](C)N(Cc2cccnc2)C[C@H]1C returned XiGFP reactiv 0, EWS-Fli block 3, LGR2 inh -4 and FN deposit inh -11.
Screening COc1ccccc1CNC(=O)C[C@H]1C[C@H]2c3cc(NC(=O)c4cccnc4)ccc3O[C@H]2[C@H](CO)O1 returned XiGFP reactiv 0, EWS-Fli block 6 and LGR2 inh 0.
O=C(Nc1ccc(NC(=O)c2ccco2)cc1)c1ccc2c(c1)OCO2 was read as TWEAK Fn14 block 68* and LGR2 inh -26.
For COc1ccc(S(=O)(=O)Nc2ccc3c(c2)OCCO3)cc1OC the results were TROY NFkB inh 21, TWEAK Fn14 block 55*, XiGFP reactiv 0, EWS-Fli block 3, LGR2 inh -2 and FN deposit inh 6.
For Cc1ccc(C(C)C)cc1NC(=O)Nc1ccc([N+](=O)[O-])cc1 the results were TROY NFkB inh 59*, TWEAK Fn14 block 69*, XiGFP reactiv 0, EWS-Fli block 36, LGR2 inh 19 and FN deposit inh 27.
Screening CCCNC(=O)N1CC2(CCN(CC3CC3)CC2)c2c(n(C)c3cc(OC)ccc23)[C@@H]1CO returned XiGFP reactiv 0, EWS-Fli block 0 and LGR2 inh -11.
For C=C1C(=O)C23C(O)C1CCC2C12COC3(O)C(O)C1C(C)(C)CCC2O (stereo unspecified) the results were TROY NFkB inh 47, TWEAK Fn14 block 75* and EWS-Fli block 68*.
CCCCN1C=CC(=C2N=c3cccc([N+](=O)[O-])c3=N2)C=C1 was read as TROY NFkB inh 24, TWEAK Fn14 block 36, XiGFP reactiv 0, EWS-Fli block -14, LGR2 inh 23 and FN deposit inh 3.
`Cc1ccc(NC(=O)C2CCN(S(=O)(=O)c3cc([N+](=O)[O-])ccc3Cl)CC2)nc1` gave TROY NFkB inh 12, TWEAK Fn14 block 25, XiGFP reactiv 0, EWS-Fli block 17, LGR2 inh 30 and FN deposit inh -1.
